Bioassay records deposited in PubChem BioAssay by several laboratories.
TNAP act hi DEA: TNAP activators at high phosphate acceptor level, primary screen, biochemical, luminescence, uHTS. Alkaline phosphatase, tissue-nonspecific isozyme (Homo sapiens), P05186. purified TNAP, CDP-star luminescence, 1 M DEA, 30 min; active compounds read high; 0 = EDTA background, 1 = DMSO-only activity. activation factor at 20 µM. 200,000 tested, under 10 active. AID 1136, 2008;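 active means activation factor at least 2 at 20 µM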
Target sequence (P05186 whole entry, looked up): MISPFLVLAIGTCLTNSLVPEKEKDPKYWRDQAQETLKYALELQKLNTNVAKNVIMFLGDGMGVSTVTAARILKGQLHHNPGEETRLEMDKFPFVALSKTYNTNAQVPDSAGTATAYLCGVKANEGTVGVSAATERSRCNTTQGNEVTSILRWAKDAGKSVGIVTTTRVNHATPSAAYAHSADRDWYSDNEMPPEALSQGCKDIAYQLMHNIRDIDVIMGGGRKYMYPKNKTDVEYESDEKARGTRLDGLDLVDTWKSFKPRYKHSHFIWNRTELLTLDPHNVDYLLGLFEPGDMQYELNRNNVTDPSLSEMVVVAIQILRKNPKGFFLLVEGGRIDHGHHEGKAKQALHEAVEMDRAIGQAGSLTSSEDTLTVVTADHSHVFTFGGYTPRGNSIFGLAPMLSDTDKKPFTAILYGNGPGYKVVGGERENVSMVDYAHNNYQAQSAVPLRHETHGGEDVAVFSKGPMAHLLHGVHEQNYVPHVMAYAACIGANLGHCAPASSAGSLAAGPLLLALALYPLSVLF
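Measured by: Luminescent substrate turnover signal | Test system: Human TNAP | Input: TNAP 1/800 final | Dosing: 20 µM single point | Schedule: 30 min, room temperature | Controls: EDTA wells as negative control, DMSO wells as positive control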
TNAP inh hiacc: human TNAP enzyme inhibitors, primary screen, biochemical, luminescent, high phosphate acceptor level, uHTS | purified TNAP, CDP-star luminescence, 1 M DEA | inhibition, % at 20 µM | actives 0.03% (n = 200,000) | AID 1135, 2008;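 active means over 50% inhibition of tissue-nonspecific alkaline phosphatase at 20 µM in the single-dose screen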;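 further: plate controls were DMSO wells for no effect and EDTA-quenched wells as full inhibition for full effect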
PTEN del growth: growth suppression of PTEN-null HCT116, primary screen, cell-based, CellTiter-Glo. HCT116 PTEN-null viability, 60 h; active compounds read low. viability, % at 10 µM. actives 1.2% (n = 140,000);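 active means viability at or below a set limit, 4 SD under the median of all tested compounds, cut at about 3.7% in these data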;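 further: PTEN knockout HCT116 line with beta catenin targeted HCT116 as companion control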
TNAP inh no acc: human TNAP enzyme inhibitors, primary screen, biochemical, luminescent, no phosphate acceptor, uHTS | purified TNAP, CDP-star luminescence, 30 min | inhibition, % at 20 µM | Alkaline phosphatase, tissue-nonspecific isozyme (Homo sapiens), P05186 | AID 1012, 2008 | actives 0.26% (n = 200,000);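 active means tissue-nonspecific alkaline phosphatase inhibition above about 50% at 20 µM in the single-dose screen, limit read from the data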;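 further: 0% = DMSO negative control and 100% = EDTA positive control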
Lmaj promast: Leishmania major promastigote growth inhibition, primary screen. Leishmania major promastigotes, resazurin fluorescence viability. inhibition, % at 10 µM. actives 9% (n = 200,000). AID 1063, 2008; in the data active means inhibition above about 50%;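 further: promastigotes grown with compound for 44 hours at 28 °C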
HCT116 bCat-KO: primary screen for growth suppressors in beta-catenin knockout HCT116 cells (colon tumor, human) | AID 818, 2007 | viability, % at 10 µM | actives 1.5% (n = 140,000) | HCT116 beta-catenin knockout viability, CellTiter-Glo, 60 h; active compounds read low;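 active means viability at or under a set limit, the compound median less 4 SD, cut at about 6% in these data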;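 further: 0% = Hyamine 1622 control at 20 µM and 100% = untreated cell control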
The depositor's hits bear a star; x = no result given. Sampled rows, rich in hits. Any-hit rate of the full collection: about 9.6%.

SMILES	TNAP act hi DEA	TNAP inh hiacc	PTEN del growth	TNAP inh no acc	Lmaj promast	HCT116 bCat-KO
Cc1nc(NCCCn2ccnc2)c2oc3ccccc3c2n1	1	-2	90	-3	88*	97
COc1cccc2cc(C(C)N(CCCN3CCOCC3)C(=S)Nc3c(C)cccc3C)oc12 (stereo unspecified)	1	-2	x	-10	53*	x
CCC(C)NCCOc1cc(C)cc(C)c1C (stereo unspecified)	1	-5	x	-2	22	x
CCN(CC)C(=O)C1CCCN(Cc2ccc3c(c2)OCO3)C1 (stereo unspecified)	1	-2	93	-20	44	99
O=S(=O)(c1cccc(C(F)(F)F)c1)N(CCCN1CCOCC1)Cc1cccs1	1	-5	89	-8	100*	82
CC1(C)COC(/C=C/c2ccc([N+](=O)[O-])cc2)=N1	1	-2	6	-12	87*	7
CCCC(=O)OCCNc1cc(SCCC(=O)OC)c2nonc2c1[N+](=O)[O-]	0.9	8	95	1	16	87
Cc1cc(C)c(-c2csc(NC(=O)c3cc([N+](=O)[O-])ccc3N3CCOCC3)n2)c(C)c1	1	0	66	-2	79*	73
COc1ccc2nc(C)cc(Nc3ccc(N4CCOCC4)cc3)c2c1	1	0	63	-5	51*	69
Cc1cccn2c(=O)c3cc(C#N)c(=N)n(CCCN4CCOCC4)c3nc12	x	x	x	x	89*	x
CC(C)/C=N/Nc1nc(-c2ccc(Br)cc2)cs1	1	0	86	-2	37	81
O=C(NCc1ccco1)C1CCN(C(=O)c2cc3sccc3n2Cc2ccc(Cl)cc2)CC1	1	-4	5	-18	65*	5.7*
O=C(CNC(=S)N(Cc1ccccc1Cl)C1CCCC1)NCCN1CCOCC1	1.1	-7	x	-53	1	x
COc1ccc(-c2nnc(N3CCCCC3)c3ccccc23)cc1	1	1	65	-4	37	61
CN1CCN(Cc2ccc(OCc3ccccc3)cc2)CC1	1.1	-9	95	-19	95*	89
COc1ccc(C(=O)c2c(C(F)(F)F)oc3c2C(=O)c2ccccc2C3=O)cc1OC	1.1	-5	1.9*	-8	100*	1.3*
CC(C)c1ccc2c(c1)C1(NN=C(c3ccccc3)S1)C(=O)N2 (stereo unspecified)	0.8	18	9	27	99*	4.5*
CC(=O)n1cc([C@H]2C=C(C(=O)N3CCN(Cc4ccc5c(c4)OCO5)CC3)O[C@@H](OCCCCO)C2)c2ccccc21	1	-2	x	-3	14	x
COc1ccc(N(CC(=O)Nc2nccs2)S(=O)(=O)c2c(C)[nH]c(=O)[nH]c2=O)cc1	1	2	x	-5	-4	x
COc1ccccc1N(C)S(=O)(=O)c1ccc(Cl)c(C(=O)NC2=NCCS2)c1	1	0	x	-4	57*	x
O=C(CN1CCN(S(=O)(=O)c2ccccc2F)CC1)Nc1ccccc1C(=O)c1ccccc1	1	-4	x	-2	18	x
Cc1ccc2ncnc(Nc3ccc(C)c(C)c3)c2c1	1.1	-8	78	-10	73*	77
O=C(O)c1ccccc1SC1CC(=O)N(c2ccccc2)C1=O (stereo unspecified)	0.9	6	104	-6	51*	97
Nc1nc(NCC2CCCO2)nc(Nc2ccccc2)c1[N+](=O)[O-] (stereo unspecified)	1	3	84	0	14	77
COc1ccc(OC)c(/C=N/N(C)c2ccccc2)c1	1	-4	87	-9	60*	92
SMILES	TNAP act hi DEA	TNAP inh hiacc	PTEN del growth	TNAP inh no acc	Lmaj promast	HCT116 bCat-KO
COc1cc(/C(C)=N/Nc2ccc(C(=O)O)cc2)cc(OC)c1OC	1	-4	99	-8	-4	91
O=C(CCC1CCCN(C(=O)Cn2cnnn2)C1)NCc1ccccc1F (stereo unspecified)	1	-5	x	-14	-6	x
Nc1nc(C23CC4CCC(CC(C4)C2)C3)cs1	1	-3	82	-7	16	86
CC(C)c1c(O)cc(-c2ccncc2)n(-c2ccc(Cl)cc2)c1=O	1.1	-6	93	-10	54*	84
CCc1ccc(S(=O)(=O)/N=C2\C=CC(=O)c3ccccc32)cc1	0.9	6	x	5	93*	x
Cc1cccc(C)c1OC(=O)CSc1nnc(-c2ccccc2O)o1	1.1	-6	98	-15	0	93
C=CCOc1ccc(/C=N/NC(=O)CN2CCOCC2)cc1OCC	1	-2	x	-13	-5	x
CCOC(=O)C1(CC2CC2)CCN(Cc2ccc3cccc(F)c3n2)CC1	1	-5	x	-2	8	x
Cc1nnc(-c2ccccc2)c(=O)n1/N=C/c1c(O)ccc2ccccc12	0.9	5	4	-15	98*	4.5*
O=C(c1cc(-c2cccs2)nc2ccccc12)N1CCN(c2ccccc2O)CC1	1	-3	x	-7	12	x
Clc1cccc(-c2nc3nc4ccccc4nc3n2Cc2ccccc2)c1	1	2	93	-2	52*	100
CC(C)c1ccc(NC(=S)NCCc2c[nH]c3ccccc23)cc1	1	0	67	-11	43	70
CCSc1nnc(-c2cccnc2)n1Cc1ccco1	0.9	5	84	-10	-3	87
Cc1ccc(NC(=S)N(CCCN2CCOCC2)Cc2cccnc2)cc1C	1.1	-7	x	-12	64*	x
CC1(C)CC(NCc2ccc3c(c2)OCO3)CCO1 (stereo unspecified)	1	-3	97	0	84*	94
CN(C)CC(C)(C)CNS(=O)(=O)c1cccc2nsnc12	1.1	-6	95	-8	-4	87
O=C(O)c1ccc(Nc2ncnc3scc(-c4ccccc4)c23)cc1	1.1	-7	x	-10	-10	x
O=C(O)c1ccccc1C(=O)N1CC=C(c2ccccc2)CC1	1.1	-6	82	-14	90*	78
CC1CCN(S(=O)(=O)c2ccc3c(c2)c(=O)c(C(=O)NCc2ccccc2Cl)cn3C)CC1	1	1	92	-6	-1	95
CCOC(=O)c1ccccc1NC(=O)c1cn(-c2ccc(C)c(C)c2)c(=O)c2ccccc12	1.1	-7	57	-5	98*	66
COc1ccccc1NC(=S)N(Cc1ccco1)Cc1cc2cc(C)c(C)cc2[nH]c1=O	1	1	15	-17	37	13
CN(C)CCOc1ccccc1C(C)(C)C	1	-3	92	-1	-4	88
